Sampled rows, rich in hits. Any-hit rate of the full collection: about 2.6%.
T cell HTS = T cell immune modulators affecting CD8 T cell-vesicle binding; 330,000 compounds, 0.068% hits; 2C CD8+ T cell-vesicle binding, flow cytometry; stronger effect = lower value; response (vesicle binding), % at 7 µM;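 active means response, share of CD8 T cells binding vesicles, and their 90th percentile fluorescence all below set limits, cut at about 80% in these data, passing the limit was not always enough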;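 further: values below 100% mean blocked vesicle binding to the CD8+ T cells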
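System: murine 2C transgenic CD8+ T lymphocytes; also added: QL9-loaded Drosophila micro-vesicles; times: binding 1.5 h at 37 °C; measured by: flow cytometry, PE anti-B7-1 (FL2) versus Alexa647 anti-CD8 (FL8), PFA-fixed; control set: Peptide-free naked vesicles (low) and QL9 vesicles with 0.7% DMSO vehicle (high)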
SKN-1 inh = inhibitors of C. elegans SKN-1. inhibition, % at 21.8 µM. 360,000 compounds, 0.49% hits. C. elegans VP596 Pgst-4::GFP/RFP ratio, acrylamide-induced, 24 h;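 active means interference check ratio from 0.5 to 1.5 plus GFP to RFP signal ratio inhibition reaching or exceeding a fixed threshold, cut at about 30% in these data, passing the limit was not always enough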
Rin1 Abl inh = inhibitors of human Rin1-Abl protein interaction; inhibition, % at 7.35 µM; AID 588664; TR-FRET Rin1/Abl binding, biochemical; 360,000 compounds, 0.4% hits; P00519+Q13671; in the data active means inhibition above about 5%, passing the limit was not always enough
Rce1 inhib = blocks yeast Ras-converting enzyme; Q03530; yeast membranes, quenched prenylated peptide cleavage fluorescence; calls only; 290,000 compounds, 0.27% hits;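 active means fall in fluorescence gain of 50% or more versus controls, with final raw signal at or below 3038400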;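 further: plate controls were neutral control wells for no effect and wells lacking membranes for full effect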
Target sequence (Q03530 whole entry, looked up): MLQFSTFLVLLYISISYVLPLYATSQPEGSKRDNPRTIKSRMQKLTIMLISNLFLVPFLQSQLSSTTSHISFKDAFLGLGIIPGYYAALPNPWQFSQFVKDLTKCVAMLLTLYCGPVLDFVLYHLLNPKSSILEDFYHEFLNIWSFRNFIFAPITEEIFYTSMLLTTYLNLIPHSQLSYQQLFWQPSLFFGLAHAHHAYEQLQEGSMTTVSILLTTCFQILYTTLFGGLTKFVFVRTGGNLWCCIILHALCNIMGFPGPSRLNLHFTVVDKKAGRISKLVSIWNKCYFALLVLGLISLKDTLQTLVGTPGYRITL
Myeloid diff 2 = myeloid differentiation induction. ER-HoxA9 myeloid progenitors, lysozyme-GFP differentiation, flow cytometry. calls only at 10 µM. 360,000 compounds, 1% hits;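 active means normalized GFP-positive differentiation at or above the plate's own cutoff, the solvent-only control mean plus 3 SD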;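 further: cells exposed to compound for four days before flow analysis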
GRK2 aptamer HTS = human GRK2 inhibition via aptamer displacement | bead flow cytometry, FAM-aptamer displacement from GRK2 | inhibition of aptamer binding, % at 10 µM | 330,000 compounds, 0.59% hits | AID 488847;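 active means inhibition of aptamer binding above 40%, roughly 3 SD of noise, on plates passing a quality check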;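 further: median bead fluorescence of bound FAM aptamer so fluorescent compounds give negative values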
Active calls of the source: *; i = inactive; ? = inconclusive; / = no result given; + = active, no number.

SMILES	T cell HTS	SKN-1 inh	Rin1 Abl inh	Rce1 inhib	Myeloid diff 2	GRK2 aptamer HTS
Cc1ccc(S(=O)(=O)N(CC(=O)NCCC2=CCCCC2)Cc2ccccc2)cc1	813	6	-4	i	+	0
COc1ccc(-c2noc(N3CCC(C(=O)NCCCN4CCCCC4)CC3)n2)cc1	239	2	1	i	i	0
CSc1ccc(/C=C/C(=O)OCC(=O)NC2CC2)cc1	455	12	0	/	i	4
CN(C)S(=O)(=O)c1ccc(NC(=O)/C=C/c2ccccc2Cl)cc1	260	3	-4	+	i	2
COc1ccc(S(=O)(=O)NCc2ccccn2)cc1NC(=O)c1ccccc1F	347	10	1	i	?	1
CCN(CC)C(=O)C1CCCN(C(=O)CCn2nnnc2CN2CCOCC2)C1 (centres undefined)	527	-1	0	/	i	0
Cc1ccc2c(c1C)NC(C(=O)O)C1CC=CC21 (centres undefined)	274	13	7	i	i	47*
CC(=O)Nc1sc2c(c1C#N)CC(C)(C)NC2(C)C	383	5	1	i	+	1
CCOC(=O)Cc1c(Cl)c2ccccc2[nH]c1=O	445	1	1	i	i	0
CCc1cc(=O)oc2c3c(cc(OCC(=O)NCCCCCC(=O)O)c12)OC(C)(C)CC3	216	12	3	+	i	0
O=C(c1cc(-c2ccccc2Cl)nc2ccc(Br)cc12)N1CCN(c2ccccn2)CC1	492	-2	-12	i	i	0
CCC(C)N1CCNCC1 (centres undefined)	183	10	0	i	i	0
CC(=O)NC(Cc1ccccc1F)C(=O)NC1CCN(S(=O)(=O)c2ccccc2)CC1 (centres undefined)	/	-5	-2	i	i	/
CCCNC(=O)COC(=O)c1[nH]c(C)c(C(=O)OCC)c1C	468	35*	-3	i	i	3
COC(=O)c1c(C(=O)OC)c(-c2cccc(Cl)c2)n2c1CS(=O)(=O)C2	93	2	2	i	+	2
Clc1ccc(OCCCCSc2ncccn2)cc1	453	91*	4	i	i	0
O=C(O)CCc1ccc(-c2ccc(Cl)cc2)n1Cc1ccco1	46	-2	4	i	i	0
O=C(Nc1nccs1)c1ccc(-c2ccc(Cl)cc2)o1	216	41*	-2	i	i	3
COC(=O)C1CCN(C(=O)COC(=O)c2cc(-c3ccccc3)nc3ccc(OC)cc23)CC1	123	-15	2	/	+	0
N/C(=N\OC(=O)c1cccc(Cl)c1)c1cccnc1	212	42*	-2	i	i	0
O=C(Nc1ccccc1)OCCCc1ccccc1	579	35*	2	i	i	2
Cc1ccccc1NC(=O)CCNS(=O)(=O)c1ccc2c(c1)CCC(=O)N2	358	-4	-2	i	i	0
Cc1nc2c3ccccc3nc(NNC(=O)CCC(=O)N3CCCC(C)C3)n2n1 (centres undefined)	451	6	-1	i	i	0
CCN(Cc1ccccc1)C(=O)c1[nH]c2ccc(OC)cc2c1C	/	-4	2	i	i	/
NC(=O)c1ccccc1N/C=C/C(=O)c1cccs1	356	-16	-2	i	/	0
COc1cc(N=c2ssnc2Cl)cc(OC)c1	920	15	1	i	i	0
c1ccc2c(c1)Cn1nc(Cc3nc4c(s3)CCCC4)nc1-2	177	-5	-3	i	i	2
Cc1ccc(C)c(OCCn2ccnc2)c1	134	-17	10*	i	i	9
CCC(C(=O)N(C(C)C)C(C)C)c1ccccc1 (centres undefined)	492	37*	3	/	i	0
CCCCN1CC(=O)N2[C@H]3c4cc(C)ccc4OC[C@@H]3[C@H](C(=O)OCC)[C@]2(C)C1=O	846	-4	0	/	i	3

Bioassay records from PubChem.
